Source: ChEMBL document CHEMBL1938334, “Quinoline tricyclic derivatives. Design, synthesis and evaluation of the antiviral activity of three new classes of RNA-dependent RNA polymerase inhibitors” (Bioorg Med Chem, 2011)

Legend:
CCRF-SB = experiment: Cytotoxicity against human CCRF-SB cells after 96 hrs by MTT assay; type: functional
Outline: (§1)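 Cells were seeded at 1×10^5 cells/mL: leukaemia/lymphoma lines in RPMI-1640, solid tumour and fibroblast lines in specific media, all with 10% FCS. Serial compound dilutions were applied for 96 h at 37 °C, 5% CO2, under conditions allowing controls at least three rounds of multiplication. Viability was read by MTT. CC50 by linear regression. Mean of three determinations.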

HepG2 = experiment: Cytotoxicity against human HepG2 cells after 96 hrs by MTT assay; type: functional; conditions: HepG2, 96 h; outline: as §1
DU-145 = experiment: Cytotoxicity against human DU145 cells after 96 hrs by MTT assay; type: functional; conditions: DU-145, 96 h; outline: as §1
[1] = test system: Human immunodeficiency virus 1; experiment: Antiviral activity against HIV1 3B infected in human MT4 cells assessed as inhibition of virus-induced cytopathogenicity after 4 days by MTT assay; type: functional, organism-based; conditions: Human immunodeficiency virus 1, 3B, MT4, 96 h
Outline: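 MT-4 cells (1×10^4 per well) were infected with HIV-1 IIIB at 100 CCID50, m.o.i. 0.01, together with serial compound dilutions. Viability was read by MTT after 4 days at 37 °C. EC50 was taken by linear regression versus untreated controls. Mean of three determinations.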

[2] = Antiviral activity against Bovine viral diarrhea virus 1-NADL infected in MDBK cells assessed as inhibition of virus-induced cytopathogenicity after 3 to 4 days by MTT assay; type: functional, cell-based; conditions: Bovine viral diarrhea virus isolates and strains
Outline: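 Host cells were seeded in 96-well plates at 3×10^4 cells/well (MDBK) or 5×10^4 cells/well (BHK-21) and grown to confluent monolayers overnight. They were infected at m.o.i. 0.01 in maintenance MEM with 0.5% inactivated FBS. Serial compound dilutions were added after 1 h. Viability was read by MTT after 3–4 days at 37 °C. EC50 was taken by linear regression against untreated controls. Mean of three determinations.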

[3] = Cytotoxicity against BHK21 cells after 48 to 96 hrs by MTT assay; type: cell-based, Mesocricetus auratus, BHK-21; conditions: hamster
Outline: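 MDBK seeded at 6×10^5 and BHK at 1×10^6 cells/mL in MEM-Earle's with L-glutamine, 1 mM pyruvate, kanamycin, plus 10% horse serum (MDBK) or 10% FBS (BHK). Cells were grown at 37 °C, 5% CO2 with serial compound dilutions (DMSO stocks diluted in medium). Viability by MTT after 48–96 h. CC50 was taken by linear regression versus untreated controls; three independent determinations.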

Coxsackievirus B5 = experiment: Antiviral activity against Human coxsackievirus B5 Ohio-1 infected in african green monkey Vero 76 cells assessed as reduction of virus-induced plaque formation after 3 days using crystal violet staining; type: functional, organism-based; conditions: Enterovirus B, Ohio-1, Vero, 72 h
Poliovirus 1 = experiment: Antiviral activity against Human poliovirus 1 strain Sabin Chat infected in african green monkey Vero 76 cells assessed as virus-induced reduction of plaque formation after 2 days using crystal violet staining; type: functional, cell-based; conditions: Enterovirus C, 48 h
Human orthopneumovirus = experiment: Antiviral activity against Human respiratory syncytial virus A2 infected in african green monkey Vero 76 cells assessed as reduction of virus-induced plaque formation after 5 days using crystal violet staining; type: functional, organism-based; conditions: 120 h
[4] = test system: Vesicular stomatitis Indiana virus; experiment: Antiviral activity against clinical isolate Vesicular stomatitis Indiana virus infected in african green monkey Vero 76 cells assessed as reduction of virus-induced plaque formation after 2 days using crystal violet staining; type: functional, organism-based; conditions: 48 h
Human alphaherpesvirus 1 = experiment: Antiviral activity against Human herpesvirus 1 strain KOS infected in african green monkey Vero 76 cells assessed as reduction of virus-induced plaque formation after 3 days using crystal violet staining; type: functional, organism-based; conditions: Human alphaherpesvirus 1, KOS, 72 h

Work on `O=[N+]([O-])c1ccc(-c2nc3cc4cccnc4c(Cl)c3[nH]2)cc1` yielded a CC50 (CCRF-SB) of over 100 µM, a CC50 (HepG2) of 10.3 µM and a CC50 (DU-145) of over 100 µM. The EC50 [1] was over 100 µM, the EC50 [2] was 1.2 µM and the CC50 [3] was over 100 µM. For the same molecule, the EC50 (Coxsackievirus B5) was over 100 µM, the EC50 (Poliovirus 1) was over 100 µM and the EC50 (Human orthopneumovirus) was over 100 µM. It also gave an EC50 [4] of over 100 µM and an EC50 (Human alphaherpesvirus 1) of 44 µM.
